Here are results for twelve compounds from ChEMBL document CHEMBL2034886, “Anticancer and radiosensitizing evaluation of some new pyranothiazole-Schiff bases bearing the biologically active sulfonamide moiety” (Eur J Med Chem, 2012).

Test [1] has as its system MCF7. The test can be described thus: Cytotoxicity against 8 Gy irradiated human MCF7 cells assessed as surviving fraction at 100 uM after 1 hr by clonogenic assay (reference value: 0.927 +/- 0.02). The format is functional. The procedure, abridged: (§1)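 MCF7 cells were treated with compound at 10, 25, 50 or 100 combined with one 8 Gy dose of ¹³⁷Cs gamma radiation at 1 Gy/min. Surviving fraction was measured 1 h after irradiation and given as mean ± SE relative to control, analysed by one-way ANOVA. IC50 was derived by nonlinear regression curve fitting.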

Test [2] relates to MCF7. Description: Cytotoxicity against human MCF7 cells assessed as surviving fraction at 50 uM after 48 hrs by sulforhodamine B assay. The arrangement: unit not given here. The class given is functional. The procedure, abridged: (§2)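 SRB assay on MCF7 breast cancer cells plated at 10^4 cells/well for 24 h before treatment. Compounds were dissolved in DMSO, diluted with saline and tested at 10, 25, 50 and 100 in triplicate wells for 48 h at 37 °C under 5% CO₂. Cells were fixed and stained 30 min with 0.4% SRB in 1% acetic acid, washed four times with acetic acid, and the dye was recovered in Tris-EDTA and read on an ELISA reader. IC50 was taken from the survival curve.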
(In general: Sulforhodamine B stains cellular protein and so reports cell mass.)

Test [3] has as its system MCF7. Description: Cytotoxicity against human MCF7 cells assessed as surviving fraction at 10 uM after 48 hrs by sulforhodamine B assay. The format is functional. A digest of the protocol: as §2
The subject of test [4] is MCF7. Description: Cytotoxicity against 8 Gy irradiated human MCF7 cells assessed as surviving fraction at 25 uM after 1 hr by clonogenic assay (reference value: 0.927 +/- 0.02). The format is functional. The procedure, abridged:
as §1

Test [5] has as its system MCF7. Description: Cytotoxicity against 8 Gy irradiated human MCF7 cells after 1 hr by clonogenic assay. The format is functional, cell-based. The following applies: MCF7, light or radiation study. The procedure, abridged: as §1
Test [6] deals with MCF7. The test can be described thus: Cytotoxicity against 8 Gy irradiated human MCF7 cells assessed as surviving fraction at 50 uM after 1 hr by clonogenic assay (reference value: 0.927 +/- 0.02). The class given is functional. A digest of the protocol: as §1
The test system of test [7] is MCF7. The test can be described thus: Cytotoxicity against human MCF7 cells assessed as surviving fraction at 100 uM after 48 hrs by sulforhodamine B assay. The format is functional. A digest of the protocol:
as §2

The subject of test [8] is MCF7. The test can be described thus: Cytotoxicity against human MCF7 cells assessed as surviving fraction at 25 uM after 48 hrs by sulforhodamine B assay. The class given is functional. A digest of the protocol:
as §2

The subject of test [9] is MCF7. The test can be described thus: Cytotoxicity against 8 Gy irradiated human MCF7 cells assessed as surviving fraction at 10 uM after 1 hr by clonogenic assay (reference value: 0.927 +/- 0.02). The class given is functional. A digest of the protocol:
as §1

Test [10] deals with MCF7. The test can be described thus: Cytotoxicity against human MCF7 cells after 48 hrs by sulforhodamine B assay. Particulars: MCF7, 48 h. The format is functional, cell-based. The procedure, abridged: as §2
The subject of test [11] is MCF7. Description: Ratio of doxorubicin IC50 to compound IC50 for human MCF7 cells. The class given is functional.

As a reminder, the IC50 is the concentration needed to halve the response being measured. Take `COc1ccc(C2C(C#N)=C(N)Oc3nc(Nc4ccc(S(N)(=O)=O)cc4)sc32)cc1` (stereo not drawn): the Activity in [1] is reported as 0.201 fraction (of control); in test [2], 0.331; in test [3], 0.81 fraction; in [4], 0.346 fraction (of 1); in test [6] it was 0.171 fraction; in test [7] it was 35%. In addition, the values for the Activity in test [8] and in test [9] were 55% and 0.618 fraction (unitless), respectively. Besides, the results for the IC50 in [5] and in [10] were 14.8 µM and 27.5 µM, respectively.
On to `COc1ccc(C2C(C#N)=C(/N=C/c3ccccc3)Oc3nc(Nc4ccc(S(N)(=O)=O)cc4)sc32)cc1` (stereo not drawn), for which the Activity in test [2] stood at 0.307; in test [3] it was 0.825 fraction; in [7], 27.1%; in test [8], 66.8%. The compound further showed an IC50 in test [10] of 33.5 µM.
In the case of `COc1ccc(C2C(C#N)=C(/N=C/c3ccccc3Cl)Oc3nc(Nc4ccc(S(N)(=O)=O)cc4)sc32)cc1` (stereo not drawn), the “Ratio IC50” value in test [11] worked out at 3.1. The Activity in [1] is on record as 0.119 fraction (of control); in [2], 0.36; in [3], 0.541 fraction; in test [4], 0.237 fraction (of 1); in [6], 0.135 fraction; in test [7], 46%. Besides, the Activity in test [8] is recorded as 32.3%; in [9], 0.453 fraction (unitless). For the same compound, the values for the IC50 in test [5] and in [10] were 9.11 µM and 10.2 µM, respectively.
For the compound `COc1ccc(C2C(C#N)=C(/N=C/c3ccc(Cl)cc3)Oc3nc(Nc4ccc(S(N)(=O)=O)cc4)sc32)cc1` (stereo not drawn), the Activity in test [1] is recorded as 0.201 fraction (of control); in test [2], 0.355; in test [3], 0.443 fraction; in test [4], 0.217 fraction (of 1); in [6], 0.17 fraction; in test [7] it was 29%. In addition, the Activity was 25.1% in test [8] and 0.311 fraction (unitless) in test [9]. Moreover, the IC50 is 8.72 µM in test [5] and 9.55 µM in [10].
`COc1ccc(C2C(C#N)=C(/N=C/c3cccc(Br)c3)Oc3nc(Nc4ccc(S(N)(=O)=O)cc4)sc32)cc1` (stereo not drawn): the Ratio IC50 in test [11] turned out to be 3.4. In addition, the Activity in test [1] is recorded as 0.235 fraction (of control); in test [2] it was 0.371; in test [3], 0.435 fraction; in test [4] it was 0.211 fraction (of 1); in [6], 0.119 fraction; in test [7], 30.9%. Further, the Activity is given as 23.3% in test [8] and 0.319 fraction (unitless) in test [9]. Besides, the IC50 in [5] is 8.72 µM; in test [10], 9.39 µM.
As to `COc1ccc(C2C(C#N)=C(/N=C/c3ccc(F)cc3)Oc3nc(Nc4ccc(S(N)(=O)=O)cc4)sc32)cc1` (stereo not drawn), the Activity in test [2] is on record as 0.38; in [3] it was 0.845 fraction; in test [7] it was 44.3%; in [8] it was 55.1%. Moreover, in test [10], the IC50 worked out at 28.9 µM.
On to `COc1ccc(C2C(C#N)=C(/N=C/c3ccc(Cl)cc3Cl)Oc3nc(Nc4ccc(S(N)(=O)=O)cc4)sc32)cc1` (stereo not drawn), for which the Activity amounted to 0.377 in [2], 0.693 fraction in [3], 39.1% in test [7] and 50.3% in test [8]. Besides, the IC50 in [10] came out at 23.5 µM.
On to `COc1ccc(C2C(C#N)=C(/N=C/c3ccc([N+](=O)[O-])cc3)Oc3nc(Nc4ccc(S(N)(=O)=O)cc4)sc32)cc1` (stereo not drawn), for which the Ratio IC50 in [11] came out at 3.3. Moreover, the Activity is 0.13 fraction (of control) in test [1]; 0.313 in [2]; 0.48 fraction in test [3]; 0.201 fraction (of 1) in test [4]; 0.1 fraction in test [6]; 38.1% in [7]. For the same compound, the Activity in test [8] is listed as 32.7%; in test [9], 0.403 fraction (unitless). Further, the IC50 in test [5] was determined as 7.55 µM; in test [10], 9.7 µM.
For `COc1ccc(C2C(C#N)=C(/N=C/c3ccc(N(C)C)cc3)Oc3nc(Nc4ccc(S(N)(=O)=O)cc4)sc32)cc1` (stereo not drawn), the Activity in test [2] turned out to be 0.347; in [3] it was 0.792 fraction; in [7], 37.8%; in test [8], 70.1%. The IC50 in test [10] worked out at 36.2 µM.
Taken in the same sequence, the figures for `COc1ccc(C2C(C#N)=C(/N=C/C=C/c3ccccc3)Oc3nc(Nc4ccc(S(N)(=O)=O)cc4)sc32)cc1` (stereo not drawn) were 0.242, 0.828 fraction, 37%, 60.1% and 28.9 µM.
Taken in the same sequence, the figures for `COc1ccc(C2C(C#N)=C(/N=C/c3ccc(O)cc3)Oc3nc(Nc4ccc(S(N)(=O)=O)cc4)sc32)cc1` (stereo not drawn) were 0.37, 0.872 fraction, 30.7%, 63.8% and 34.5 µM.
Taken in the same sequence, the figures for `COc1ccc(C2C(C#N)=C(/N=C/c3ccc4c(c3)OCO4)Oc3nc(Nc4ccc(S(N)(=O)=O)cc4)sc32)cc1` (stereo not drawn) were 0.419, 0.814 fraction, 39.3%, 66% and 38.2 µM.
